ChEMBL document CHEMBL1138778, “Effects of altering the electronics of 2-methoxyestradiol on cell proliferation, on cytotoxicity in human cancer cell cultures, and on tubulin polymerization” (J Med Chem, 2004)

What was measured:
OVCAR-3 = assay: Growth inhibitory concentration required against human ovarian OVCAR-3 cancer cell line; type: functional
Procedure, shortened: (§1)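 Screen over 10^-4 to 10^-8 M in a human cancer cell line panel. GI50 is the concentration giving 50% growth inhibition of the individual cell line.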

DU-145 = assay: Growth inhibitory concentration required against human prostate DU-145 cancer cell line; type: functional; procedure, shortened: as §1
MDA-MB-231 = assay: Inhibitory concentration against growth of MDA-MB-231 cancer cell line; type: functional, cell-based; settings: Homo sapiens
Procedure, shortened: (§2)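 MDA-MB-231 cells in DMEM/F12 (1:1) with 10% FBS, seeded at 1000 cells/well and attached overnight. Cells were exposed to compound for 48 h. Proliferation was read by BrdU-incorporation colorimetric ELISA or by cell counting, in triplicate, with experiments repeated at least twice.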

SN12C = assay: Growth inhibitory concentration required for against human renal SN12C cancer cell line; type: functional; procedure, shortened: as §1
SF-539 = assay: Growth inhibitory concentration required against human CNS SF-539 cancer cell line; type: functional; procedure, shortened: as §1
HCT-116 = assay: Growth inhibitory concentration against human colon cancer HCT116 cell line; type: functional; procedure, shortened: as §1
[1] = Average concentration required for 50% growth inhibition of human cancer cell line (tested); type: functional; settings: Cancer cell lines
Procedure, shortened: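 Mean graph midpoint: average of the individual cell line GI50 values across all cancer lines screened over 10^-4 to 10^-8 M. GI50 values falling outside this range were set to 10^-8 M (below) or 10^-4 M (above).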

HUVEC = assay: Inhibitory concentration required against growth of HUVEC […] cell line; type: functional, cell-based; settings: Homo sapiens
Procedure, shortened: as §2, with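 “HUVEC, used up to five passages” for “MDA-MB-231 cells”, “EGM” for “DMEM/F12 (1:1)”, “bovine brain extract and antibiotic-antimycotic,” for “10% FBS,”, “3000” for “1000”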

UACC-62 = assay: Growth inhibitory concentration required against human melanoma UACC-62 cancer cell line; type: functional; procedure, shortened: as §1
Tubulin = Tubulin (Bos taurus, UniProt Q6B856+Q862L2+Q862F3); assay: Inhibitory concentration against bovine tubulin polymerization; type: functional
Procedure, shortened: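 Bovine brain tubulin, 1.2 mg/mL (12 μM), was preincubated with a range of compound concentrations and then chilled on ice. GTP was added and assembly followed by turbidity at 350 nm for 20 min at 26 °C. IC50 is the concentration halving assembly at 20 min, from at least two independent assays.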

HOP-62 = assay: Growth inhibitory concentration against human lung cancer HOP-62 cell line; type: functional; procedure, shortened: as §1
MDA-MB-435 = assay: Growth inhibitory concentration required against human breast MDA-MB-435 cancer cell line; type: functional; procedure, shortened: as §1

| SMILES | GI50 (OVCAR-3) [µM] | GI50 (DU-145) [µM] | IC50 (MDA-MB-231) [µM] | GI50 (HCT-116) [µM] | IC50 (Tubulin) [µM] | GI50 (MDA-MB-435) [µM] | GI50 (SN12C) [µM] | GI50 (SF-539) [µM] | GI50 [1] [µM] | IC50 (HUVEC) [µM] | GI50 (UACC-62) [µM] | GI50 (HOP-62) [µM] |
| --- | --- | --- | --- | --- | --- | --- | --- | --- | --- | --- | --- | --- |
| C[C@]12CC[C@@H]3c4cc(CO)c(O)cc4CC[C@H]3[C@@H]1CC[C@@H]2O | 31.6 | 70.8 | 99.2 | 74.1 | > 40 | 24 | 63.1 | 38 | 34.7 | 7.73 | 23.4 | 72.4 |
| CCOc1cc2c(cc1O)CC[C@@H]1[C@@H]2CC[C@]2(C)[C@@H](O)CC[C@@H]12 | – | – | 0.55 | – | – | – | – | – | – | 0.12 | – | – |
| C=CCc1cc2c(cc1O)CC[C@@H]1[C@@H]2CC[C@]2(C)[C@@H](O)CC[C@@H]12 | 21.9 | 24 | 33.4 | 14.1 | > 40 | 15.1 | 18.2 | 21.9 | 18.2 | 8.51 | 13.2 | 13.8 |
| CCC(=O)c1cc2c(cc1O)CC[C@@H]1[C@@H]2CC[C@]2(C)[C@@H](O)CC[C@@H]12 | 4 | 15.5 | 15.8 | 9.3 | > 40 | 2.4 | 13.8 | 11.7 | 12 | 22.5 | 11.5 | 15.1 |
| C=C1CC[C@H]2[C@@H]3CCc4cc(O)c(OCC)cc4[C@H]3CC[C@]12C | 0.28 | 0.47 | 0.7 | 0.6 | 2.9 | 0.08 | 0.19 | 0.12 | 0.79 | 0.26 | 0.54 | 0.56 |
| COc1cc2c(cc1O)CC[C@@H]1[C@@H]2CC[C@@]2(C)[C@H]1CC[C@]2(C)O | 7.1 | 12.3 | 3.33 | 2.8 | > 40 | 1.4 | 7.8 | 6.9 | 10.2 | 2.4 | 6.3 | 15.2 |
| C[C@]12CC[C@@H]3c4cc(/C=N/C5CC5)c(O)cc4CC[C@H]3[C@@H]1CC[C@@H]2O | 14.5 | 16.6 | – | 12.3 | > 40 | 16.2 | 70.8 | 17 | 16.6 | – | 16.2 | 24 |
| CC(=O)c1cc2c(cc1O)CC[C@@H]1[C@@H]2CC[C@]2(C)[C@@H](O)CC[C@@H]12 | 25.7 | 55 | 13.6 | – | > 20 | 4.3 | 53.7 | 18.6 | 17.4 | 15.6 | 24.5 | 5.4 |
| CC#Cc1cc2c(cc1O)CC[C@@H]1[C@@H]2CC[C@@]2(C)[C@H]1CC[C@]2(C)O | 1.5 | 4.1 | 5.99 | 4.3 | 11 | 0.3 | 7.4 | 2.6 | 3.2 | 1.94 | 4 | 3.1 |
| C[C@]12CC[C@@H]3c4cc(C(F)(F)C(F)(F)F)c(O)cc4CC[C@H]3[C@@H]1CC[C@@H]2O | 13.2 | 14.5 | 47.5 | 17.8 | > 40 | 12 | 16.6 | 18.2 | 18.6 | 25 | 13.8 | – |
| COc1cc2c(cc1O)CC[C@@H]1[C@@H]2CC[C@@]2(C)[C@H]1CC[C@@]2(O)C(F)(F)F | 15.8 | 18.2 | 49.3 | 22.4 | > 40 | 16.2 | 24.5 | 19.5 | 19.5 | 40 | 18.2 | – |
| COCc1cc2c(cc1O)CC[C@@H]1[C@@H]2CC[C@]2(C)[C@@H](O)CC[C@@H]12 | 40.7 | 64.6 | 54 | 33.1 | > 40 | 7.8 | 56.2 | 33.9 | 38 | 28.8 | 24.5 | 83.2 |
| C[C@]12CC[C@@H]3c4ccc(O)cc4CCC3[C@@H]1CCC2(F)F (single isomer, unassigned) | 11 | 16.6 | 54.4 | 14.5 | > 40 | 15.8 | 18.6 | 17.4 | 16.6 | 6.6 | 14.1 | 19.5 |

The next lines start with results.

| GI50 (OVCAR-3) [µM] | GI50 (DU-145) [µM] | IC50 (MDA-MB-231) [µM] | GI50 (HCT-116) [µM] | IC50 (Tubulin) [µM] | GI50 (MDA-MB-435) [µM] | SMILES | GI50 (SN12C) [µM] | GI50 (SF-539) [µM] | GI50 [1] [µM] | IC50 (HUVEC) [µM] | GI50 (UACC-62) [µM] | GI50 (HOP-62) [µM] |
| --- | --- | --- | --- | --- | --- | --- | --- | --- | --- | --- | --- | --- |
| – | – | 3.99 | – | – | – | CC#Cc1cc2c(cc1O)CC[C@@H]1[C@@H]2CC[C@]2(C)[C@@H](O)CC[C@@H]12 | – | – | – | 0.52 | – | – |
| 0.66 | 2 | 7.14 | 0.7 | 5.6 | 0.19 | C[C@]1(O)CC[C@H]2[C@@H]3CCc4cc(O)ccc4[C@H]3CC[C@@]21C | 10.2 | 0.35 | 2.5 | 3.09 | 1.48 | 18.2 |
| 1.9 | 13.8 | 95.9 | 10.7 | > 40 | 20.9 | CC(=O)Oc1cc2c(cc1C(C)(F)F)[C@H]1CC[C@]3(C)[C@@H](OC(C)=O)CC[C@H]3[C@@H]1CC2 | 27.5 | 20 | 11.7 | 32.3 | 12.3 | 31.6 |
| 19.5 | 20.9 | – | 12.6 | > 40 | 22.9 | CN(C)CCC/N=C/c1cc2c(cc1O)CC[C@@H]1[C@@H]2CC[C@]2(C)[C@@H](O)CC[C@@H]12 | 25.7 | 18.2 | 20 | – | 13.8 | 21.4 |
| 20.4 | 29.5 | – | 18.2 | > 40 | 24 | C/C(COc1cc2c(cc1O)CC[C@@H]1[C@@H]2CC[C@]2(C)[C@@H](O)CC[C@@H]12)=N/O | 27.5 | 20.9 | 24 | – | 15.5 | 23.4 |
| 14.1 | 5.1 | 47.2 | 17 | > 40 | 16.2 | COc1cc2c(cc1O)CC[C@@H]1[C@@H]2CC[C@@]2(C)[C@H]1CC[C@]2(C)[C@H](O)c1ccccc1 | 14.1 | 17.8 | 14.5 | 21 | 13.5 | 18.2 |
| 2.8 | 5.2 | 18.4 | 3.5 | 4.8 | 1.3 | CCOc1cc2c(cc1O)CC[C@@H]1[C@@H]2CC[C@@]2(C)[C@H]1CC[C@]2(C)O | 4.5 | 2.8 | 4.7 | 5.7 | 3.74 | 5 |
| 43.7 | 56.2 | 70.8 | 66.1 | > 40 | 35.5 | COc1cc2c(cc1O)CCC1[C@@H]2CC[C@@]2(C)[C@H]1CCC2(F)F (single isomer, unassigned) | 24.5 | 31.6 | 40.7 | 58.3 | 58.9 | 81.3 |
